This note sets out measurements from ChEMBL document CHEMBL1157051, “New dioxazole derivatives: Synthesis and effects on the growth of Entamoeba histolytica and Giardia intestinalis” (Eur J Med Chem, 2010).

Data set [1] relates to Entamoeba histolytica. In words: Antiamoebic activity against Entamoeba histolytica HM-1:IMSS trophozoites after 72 hrs by microdilution technique. The data set is classed as functional, organism-based. The essentials: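 HM1:IMSS trophozoites in TYIS-33 medium, detached by chilling on ice; 1.7 × 10⁴ organisms/well. Samples in DMSO (final ≤0.1%), diluted in medium. Plates gassed with nitrogen 10 min, incubated 37 °C for 72 h. Washed in warm 0.9% NaCl, methanol-fixed, eosin-stained, dye released with 0.1 N NaOH, OD 490 nm. IC50 from linear regression of % inhibition vs log dose; triplicate.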
(Broth dilution looks for growth in wells or tubes with falling amounts of substance.)

Data set [2] deals with Giardia intestinalis. In words: Antigiardial activity against Giardia intestinalis Thai trophozoites after 24 hrs by inverted microscopic analysis. The data set is classed as functional. Conditions: Giardia duodenalis.
Data set [3] relates to Vero. The data set is described as follows: Cytotoxicity against african green monkey Vero cells after 72 hrs by SRB assay. In kind it is cell-based. Conditions: Chlorocebus sabaeus. The method in brief:
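Vero (ATCC CCL-81) at 10⁵ cells/mL in Eagle's MEM with heat-inactivated FBS and 1 mM sodium pyruvate. Samples at maximum final concentration […]; 0.05% DMSO negative control. 72 h at 37 °C, 5% CO₂. Viability by sulphorhodamine B assay; cytotoxic defined as IC50 below the 180 cutoff.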
In general terms: The SRB assay estimates cell density from bound dye.

Data set [4] in a line: Safety index, ratio of IC50 for african green monkey Vero cells to IC50 for Entamoeba histolytica HM-1:IMSS. In kind it is toxicity, cell-based. The conditions noted are these: read-out: Ratio IC50.

Values after ≈ are worked out from the molar mass of the structure shown. Where only a bound is given, the exact number is not on record here.

Usually IC50 stands for the midpoint of a concentration-inhibition curve. The term MIC denotes the lowest concentration that inhibits growth of the organism. Regarding `O=[N+]([O-])c1ccc(C2=NOC(c3ccccc3O)O2)s1` (stereo not given), the IC50 in data set [1] is 2.64 µM; in data set [3] it was less than 180 µM. Moreover, it took 5.33 µM (≈ 1.56 µg/mL) to inhibit growth in data set [2] (MIC).

For `Cc1ccc(C2=NOC(C)(c3ccccc3)O2)cc1` (stereo not given), the IC50 was 1.8 µM in data set [1] and more than 180 µM in data set [3]. In data set [4], the selectivity ratio was more than 100. In addition, the MIC in data set [2] was more than 1500 µM.

With `COc1ccc(C2ON=C(c3ccc([N+](=O)[O-])s3)O2)cc1` (stereo not given), the IC50 in data set [1] was 1.6 µM; in data set [3], less than 180 µM. This molecule also yielded an MIC in data set [2] of 20.4 µM (≈ 6.25 µg/mL).

Turning to `Cc1ccc(C2=NOC(c3ccccc3)O2)cc1` (stereo not given), half-maximal inhibition in data set [1] (IC50) was put at 7.82 µM. For the same molecule, the MIC in data set [2] is more than 1500 µM.

On to `Cc1ccc(C2=NOC(C)(c3ccc(Cl)cc3)O2)cc1` (stereo not given), for which, in data set [1], 7.3 µM corresponded to half-maximal inhibition (IC50). Besides, the MIC in data set [2] is more than 1500 µM.

For `CC1(c2ccccc2)ON=C(c2ccc([N+](=O)[O-])s2)O1` (stereo not given), the IC50 in data set [1] was 3.77 µM; in data set [3], less than 180 µM. Further, the lowest concentration to inhibit growth in data set [2] (MIC) was 10.8 µM (≈ 3.13 µg/mL).

Molecule `Cc1ccc(C2=NOC(c3ccccc3O)O2)cc1` (stereo not given) showed an IC50 in data set [1] of 8.61 µM. For the same molecule, the MIC in data set [2] is more than 1500 µM.

In the case of `O=[N+]([O-])c1ccc(C2=NOC(c3ccccc3)O2)s1` (stereo not given), the IC50 is 9.97 µM in data set [1] and less than 180 µM in data set [3]. For the same molecule, the MIC in data set [2] came out at 5.65 µM (≈ 1.56 µg/mL).

The molecule `Cc1ncc([N+](=O)[O-])n1CCO` [METRONIDAZOLE] came in with an MIC in data set [2] of 14.6 µM (≈ 2.5 µg/mL).

Take `CC1(c2ccc(Cl)cc2)ON=C(c2ccc([N+](=O)[O-])s2)O1` (stereo not given): the IC50 in data set [1] is 6.1 µM; in data set [3] it was less than 180 µM. In data set [2], this molecule came in with a minimum inhibitory concentration (MIC) of 4.55 µM (≈ 1.48 µg/mL).

On to `COc1ccc(C2ON=C(c3ccc(C)cc3)O2)cc1` (stereo not given), for which the IC50 in data set [1] was 1.8 µM; in data set [3], more than 180 µM. For the same molecule, the selectivity ratio in data set [4] was more than 100. In data set [2], this molecule gave an MIC of more than 1500 µM.
